PfG6PD inh – PfG6PD (Plasmodium falciparum) enzyme inhibition; PfGluPho enzyme, NADPH resazurin-diaphorase fluorescence; inhibition, % at 20 µM; 350,000 tested, 0.78% active; AID 504690;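 active = inhibition reaching at least a set limit at 20 µM in the primary screen, cut at about 59% in these data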;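 note: 0% = DMSO wells with substrate and 100% = DMSO wells lacking glucose-6-phosphate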
Lmaj promast – inhibitors of Leishmania major promastigote growth; AID 1063; inhibition, % at 10 µM; 200,000 tested, 9% active; Leishmania major promastigotes, resazurin fluorescence viability;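 note: promastigotes grown with compound for 44 hours at 28 °C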
Diaph inh CS – diaphorase inhibition or chemical oxidation counter-screen. diaphorase resazurin-to-resorufin fluorescence, NADH, 16 min; bacterial (C. kluyveri) enzyme, not human. inhibition, % at 20 µM. 190,000 tested, 0.69% active. AID 1217;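 active = primary screen inhibition at 20 µM above a set limit, cut at about 50% in these data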;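 note: plate controls were DMSO with full reaction for no effect and wells lacking NADH for full effect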
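Detection: fluorescence of resorufin formed from resazurin, Ex 544/Em 590 nm; test system: Clostridium kluyveri diaphorase enzyme; amount: 0.14 U/mL diaphorase, enzyme working solution; times: 16-min room-temperature incubation before reading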
Redox H2O2 prof – compounds producing H2O2 with reducing agent – biochemical, NIH compound library profiling, artefact control for MLSCN library redox annotation, primary screen; DTT-dependent redox cycling H2O2, phenol red/HRP absorbance; 100% = 100 µM peroxide control, 0% = buffer; activation, % at 10 µM; 200,000 tested, 0.03% active; AID 878;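 active = activation of at least 50% relative to the plate's high and low controls in the primary single-dose screen; inactive = activation below 50%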;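 note: compound incubated with DTT at 0.8 mM final as the reducing agent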
Diaphorase act – counter-screen for diaphorase-based assays: diaphorase activators and chemical reducers; Diaphorase/resazurin coupled assay, resorufin fluorescence, 16 min; active compounds read high; 1 = vehicle wells, 0 = NADH-free wells; activation factor at 20 µM; AID 1229; 190,000 tested, 0.005% active;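 active = diaphorase activity raised at least twofold by the compound at 20 µM; inactive = activation factor below 2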
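Assay system: bacterial diaphorase enzyme (C. kluyveri) / Input: enzyme 0.07 U/mL final / Medium: 50 mM HEPES pH 7.4 with 4.542 mM MgCl2, 0.005% Tween 20 / Doses: single compound dose of 20 µM, 1% DMSO final / Incubation: 16 min enzyme reaction, ambient temperature / Signal: fluorescence, excitation 544 nm and emission 590 nm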
G6PDH CS – counter-screen for G6PDH assay hits: L. mesenteroides G6PDH inhibition | inhibition, % at 5 µM | Purified L. mesenteroides G6PDH, diaphorase/resazurin coupled fluorescence, 45 min | 200,000 tested, 0.12% active
* marks the source's active call; other numbers are inactive results; nt = no result given. Shown is part of a subset that was picked to be rich in hits. Cut-off read from the data, not from the text of the source, unless noted: active = inhibition above about 50%; inactive = the rest.

SMILES	PfG6PD inh	Lmaj promast	Diaph inh CS	Redox H2O2 prof	Diaphorase act	G6PDH CS
CCCCN1CC[C@H]2C=CC[C@@H](C(=O)Nc3ccccc3)[C@H]2C1=O	-3	nt	nt	nt	nt	nt
Cc1cc(C)c2[nH]c(=O)c(C(c3nnnn3C(C)(C)C)N(Cc3ccco3)CC3CCCO3)cc2c1 (stereo not drawn)	-3	45	-6	0	1.1	7
COC(=O)c1ccc(COc2ccc(C(C)(C)C)cc2)o1	13	nt	nt	nt	nt	nt
C/C(=N\NC(=O)CCCNc1ccc(C)cc1)c1ccccn1	-3	98*	-2	-1	1	13
COc1ccc(OC)c(CN2CCN(Cc3cccc4ccccc34)CC2)c1	19	65*	35	-1	0.7	-2
COc1cccc(Cn2c(NCc3cccnc3)nc3c2c(=O)n(C)c(=O)n3C)c1	13	4	-7	2	1.1	6
COc1ccc(-n2ncc3c(N4CCN(Cc5ccccc5)CC4)ncnc32)cc1	26	67*	12	0	0.9	7
Cc1nn(-c2ccccc2)c2c1C1(C(=O)N(C)c3ccccc31)C(C#N)=C(N)O2 (stereo not drawn)	19	-3	28	0	0.7	18
Cc1ccccc1Cn1nc(C)c(NC(=O)C2c3ccccc3Oc3ccccc32)c1C	-6	84*	8	0	0.9	-11
CCn1c(C)c(C(C)=O)c(N2CCN(c3ccccn3)CC2)nc1=S	3	-3	62*	0	0.4	2
CCOC(=O)C(=CNc1cc(C)ccc1[N+](=O)[O-])C(=O)OCC	-10	nt	nt	nt	nt	nt
Cc1ccc(NC(=O)c2ccc(NS(=O)(=O)c3c(C)noc3C)cc2)cc1C	-35	1	10	1	0.9	1
CC1(C)C/C(=N\NC(=S)Nc2ccccc2F)c2cc(O)ccc2O1	18	80*	44	-2	0.6	-1
CCN1CCN(Cc2cccc(Oc3ccccc3)c2)CC1	-2	97*	8	1	0.9	2
O=C(N/N=C/c1cc(Cl)cc(Cl)c1O)c1ccncc1	-20	nt	nt	nt	nt	nt
COc1cc2nc(N(C)C)nc(N)c2cc1OC	21	100*	-13	-1	1.1	4
O=C(COC(=O)c1cccc(C(=O)OCC(=O)NCc2ccc(F)cc2)n1)NCc1ccc(F)cc1	-9	-6	9	-1	0.9	-4
COc1ccc(-c2csc(NC(=O)c3ccccc3F)n2)cc1	13	nt	nt	nt	nt	nt
Cc1ccc(C(c2c(C)n(C)n(-c3ccccc3)c2=O)c2c(C)n(C)n(-c3ccccc3)c2=O)s1	15	94*	-1	0	1	0
O=C(Nc1ccc(Cl)c(C(F)(F)F)c1)NC1CC2CCCC(C1)N2C1CC1 (stereo not drawn)	19	60*	nt	1	nt	nt
CCCCN(CC)Cc1ccc(CNC(=O)Nc2ccc(OCC)cc2)o1	9	99*	-4	0	1	4
COC(=O)c1c(NC(=O)Cn2cnc([N+](=O)[O-])n2)sc2c1CCC(C)C2 (stereo not drawn)	45	100*	18	-1	0.8	6
COC(=O)C(O)(NC(=O)c1ccncc1)C(F)(F)F (stereo not drawn)	-9	nt	nt	nt	nt	nt
CC1(C)CC(N2CCCCC2)=CC(=[N+]2CCCCC2)C1	-2	100*	9	0	0.9	4
CN(C)c1ncnc2c1ncn2C1CCCO1 (stereo not drawn)	-4	nt	nt	nt	nt	nt
SMILES	PfG6PD inh	Lmaj promast	Diaph inh CS	Redox H2O2 prof	Diaphorase act	G6PDH CS
Cc1ccc2nc(SCC(=O)Nc3cc(C(F)(F)F)ccc3N3CCOCC3)[nH]c2c1	-5	53*	5	0	1	5
NC(=S)N/N=C/c1ccc(Br)o1	19	-4	16	0	0.8	1
CN1CCN(CCCNc2nc3ccccc3c3nc(-c4ccccc4)nn23)CC1	13	nt	nt	nt	nt	nt
CC(C)OC(=O)CC1C(=O)NCCN1C(=O)COc1ccc(C(C)(C)C)cc1 (stereo not drawn)	4	nt	nt	nt	nt	nt
O=C1NC(=NCc2ccccc2)S/C1=C/c1ccc(O)cc1	-10	63*	0	0	1	-1
Fc1cccc(/C=N/Nc2nc3ccccc3[nH]2)c1	29	83*	7	-2	0.9	-2
Cc1ccc(NC(=S)NC2CCN(Cc3ccccc3)CC2)cc1	-1	100*	20	nt	0.8	1
CC(=O)N1CCN(C(=O)c2cccc(S(=O)(=O)N3c4ccccc4CC3C)c2)CC1 (stereo not drawn)	-13	nt	nt	nt	nt	nt
COc1cnn(-c2ccccc2)c(=O)c1OC	0	nt	nt	nt	nt	nt
COc1ccc(NC(=S)N(CCc2nc3cc(C)c(C)cc3[nH]2)Cc2cccnc2)cc1	14	90*	6	-7	0.9	2
CCOc1ccc(CN2CCN(C3CCC3)CC2CCO)cc1 (stereo not drawn)	-4	nt	nt	nt	nt	nt
CC(NC(=O)Nc1ccccc1)C(c1cccs1)N1CCOCC1 (stereo not drawn)	-3	-1	-5	0	1.1	2
CN1CCN(C(c2ccccn2)c2cc(Cl)c3cccnc3c2O)CC1 (stereo not drawn)	17	-1	45	-3	0.5	37
O=C(COC(=O)c1ccccc1Cc1ccccc1)Nc1ccc(SC(F)F)cc1	14	6	27	-1	0.7	-3
CCOC(=O)N1CCN(c2nc(-c3ccccc3)c3ccccc3n2)CC1	16	nt	nt	nt	nt	nt
O=C(C1=C[C@H](C2CCCCC2)C[C@H](OCc2ccc(CO)cc2)O1)N1CCN(Cc2ccc3c(c2)OCO3)CC1	27	68*	34	0	0.7	10
Cc1nn(C)cc1C(C(=O)NC1CCCCC1)N(C(=O)Cc1cccs1)c1ccc(Cl)cc1 (stereo not drawn)	-4	85*	5	0	1	8
CCOC(=O)c1sc(NC(=O)CCN2CCN(C)CC2)c(C(=O)OCC)c1C	-7	100*	nt	2	nt	22
Cn1c(SCC(=O)NC2CCS(=O)(=O)C2)nnc1-c1ccco1 (stereo not drawn)	-8	nt	nt	nt	nt	nt
c1ccc(OCCn2cnc3ccccc32)cc1	-10	52*	12	6	0.9	-8
Cc1ccc(-n2nc3c(=O)n(CCCC(=O)NCc4ccc(C)o4)nc(C)c3c2C)cc1	10	nt	nt	nt	nt	nt
Cc1ccc(S(=O)(=O)Nc2ccc(Br)cc2/C=N/n2cnnc2)cc1	-21	13	13	1	0.9	11
CN(Cc1ccccc1)c1ccc(N2C(=O)CCC2=O)cc1[N+](=O)[O-]	2	-6	11	-1	0.9	3
O=C(O)CCC(=O)Nc1ccc(Br)cn1	5	-9	17	-1	0.8	2
